“And” between values parts separate entries of the source, which are not always exact repeats. Equal values may be shown once.
Assays:
[1] = tested on: L. major promastigotes; experiment: In vitro antileishmanial activity, promastigote drug susceptibility; type: cell-based, L. major (MHOM/IL/80/Friedlin); details: for SI L. major: selectivity index IC50(MRC-5)/IC50(parasite)
In short: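 Promastigotes at 1 × 10^6/mL were cultured in modified RPMI-1640 with 10% hiFBS. They were exposed to increasing compound concentrations for 72 h at 28 °C. Proliferation was measured by MTT, with absorbance read at 540 nm.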

[2] = Calculated LD50 on mice, extrapolated from zebrafish embryo LC50; details: mouse
[3] = tested on: bloodstream forms of T. brucei brucei; experiment: In vitro antitrypanosomal activity, bloodstream forms; type: cell-based, T. brucei brucei S427 (S16); details: for IC50: Trypanosoma brucei, 72 h, read-out: IC50 parasite T. brucei; for SI T. brucei: selectivity index IC50(MRC-5)/IC50(parasite)
In short: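 Bloodstream forms were kept in HMI-9 with 10% hiFBS at 37 °C, 5% CO2. Parasites at 1 × 10^4/mL were exposed to increasing compound concentrations for 72 h under the same conditions. Proliferation was read by alamarBlue fluorescence (excitation 550, emission 590 nm), and IC50 was derived from this.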

[4] = tested on: P. falciparum; details: read-out: concentration inhibiting 50% growth of P. falciparum; cited from earlier work
[5] = tested on: MRC-5 human nontumoral lung cell line; details: read-out: IC50 MRC-5; MRC-5 control cell line, MTT, 72 h; cited from earlier work
[6] = tested on: P. falciparum; experiment: In vitro antimalarial activity, [3H]-hypoxanthine incorporation; type: cell-based, P. falciparum (3D7 strain)
In short: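 Infected erythrocytes were used at 1.5% final hematocrit and 0.6% parasitemia in RPMI 1640 with 10% AB human serum. Compounds were dissolved in DMSO and diluted in medium, with final DMSO ≤0.25%. After 48 h at 37 °C, 0.6 μCi [3H]-hypoxanthine was added per well for 18 h. Cells were harvested onto glass-fibre filters for scintillation counting. Uninfected-erythrocyte background was subtracted, and IC50 was taken as 50% growth inhibition.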

[7] = tested on: zebrafish embryos; experiment: Acute toxicity assay on zebrafish embryos; type: in vivo, zebrafish (Danio rerio), strain AB; details: zebrafish embryos, 96 hpf; mortality score >20% assumed as the effect
In short: (§1)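 Embryos of strain AB were collected in E3 medium and sorted at 3 hpf, with 20 healthy embryos per condition. Medium was replaced by compound in 0.1% DMSO/E3, made from a 100 mM DMSO stock, at five log concentrations, either 0.01–100 μM or 0.1 μM–1 mM. Embryos were held at 28.5 °C from 3 to 96 hpf, and coagulated eggs were removed at 24 h. LC50 came from a sigmoidal fit of mortality. Controls were 0.1% DMSO in triplicate (repeat if mortality >20%) and DEAB at 0.1 μM–1 mM.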

[8] = Acute toxicity assay on zebrafish embryos; type: in vivo, zebrafish (Danio rerio), strain AB; details: AB, zebrafish, in vivo
In short: as §1

[9] = tested on: HT-29, MCF-7, and HeLa cancer cells; details: cited from earlier work

CCCNc1cc2c3c(ccc4c3c1C(=O)N(CCCN(C)C)C4=O)C(=O)N(CCCN(C)C)C2=O [Compound 7, NDI-prop]
SI L. major [1]: 10.6 | LD50 [2]: 330 µmol/kg and 178 mg/kg | IC50 [3]: 0.009 ± 0.001 µM | SI T. brucei [3]: 40.0

CN(C)CCCN1C(=O)c2ccc3c4c(c(NCc5cn(CCO[C@H]6O[C@H](CO)[C@@H](O)[C@H](O)[C@@H]6O)nn5)cc(c24)C1=O)C(=O)N(CCCN(C)C)C3=O [Compound 5, α-manC2-NDI]
LD50 [2]: > 630 µmol/kg and > 609 mg/kg

CC(=O)N[C@@H]1[C@@H](O)[C@H](O)[C@@H](CO)O[C@H]1n1cc(CNc2cc3c4c(ccc5c4c2C(=O)N(CCCN(C)C)C5=O)C(=O)N(CCCN(C)C)C3=O)nn1 [Compound 2, β-glcNAc-NDI]
LD50 [2]: > 630 µmol/kg and > 607 mg/kg

Cc1oc2nc1-c1nc(co1)-c1nc(co1)-c1nc(co1)-c1nc(co1)-c1nc(co1)C1=NC(CS1)c1nc-2c(C)o1 (centres unmarked) [telomestatin]
IC50 [4]: 35 µM

C[n+]1ccc(-c2c3nc(c(-c4cc[n+](C)cc4)c4ccc([nH]4)c(-c4cc[n+](C)cc4)c4nc(c(-c5cc[n+](C)cc5)c5ccc2[nH]5)C=C4)C=C3)cc1 [TMPyP4, reference compound]
IC50 [4]: 5 µM | IC50 [5]: > 25 µM

C[C@H]1O[C@@H](n2cc(CNc3cc4c5c(ccc6c5c3C(=O)N(CCCN(C)C)C6=O)C(=O)N(CCCN(C)C)C4=O)nn2)[C@H](O)[C@@H](O)[C@@H]1O [Compound 3, β-6dglc-NDI]
LD50 [2]: 170 µmol/kg and 154 mg/kg

CN(C)CCCN1C(=O)c2ccc3c4c(c(NCc5cn([C@@H]6O[C@H](CO)[C@@H](OC7O[C@H](CO)[C@@H](O)[C@H](O)[C@H]7O)[C@H](O)[C@H]6O)nn5)cc(c24)C1=O)C(=O)N(CCCN(C)C)C3=O.O=C(O)C(F)(F)F.O=C(O)C(F)(F)F (stereo partly drawn) [Compound 4, β-malt-NDI]
IC50 ([1]; Leishmania major, 72 h, read-out: IC50 parasite L. major): 0.921 ± 0.051 µM | SI L. major [1]: 2.2 | LD50 [2]: 190 µmol/kg and 206 mg/kg | IC50 [5]: 2.04 ± 0.05 µM | SI P. falciparum ([6]; selectivity index IC50(MRC-5)/IC50(parasite)): 5.5 | IC50 [3]: 0.099 ± 0.01 µM | SI T. brucei [3]: 20.6 | NOEC [7]: 100 µM | LC50 at 96 hpf [8]: 190 µM

CN(C)CCCN1C(=O)c2ccc3c4c(c(NCc5cn(CCO[C@@H]6O[C@H](CO)[C@@H](O)[C@H](O)[C@H]6O)nn5)cc(c24)C1=O)C(=O)N(CCCN(C)C)C3=O [Compound 6, β-glcC2-NDI]
SI L. major [1]: 1.3 | LD50 [2]: > 630 µmol/kg and > 609 mg/kg | fold more active than compound 1 against P. falciparum [6]: 5 fold | fold more active than compound 1, antitumor activity [9]: approximately 10 fold | IC50 [3]: 0.017 ± 0.009 µM | SI T. brucei [3]: 41.8

Cc1ccc(C(=O)Nc2ccc(S(=O)(=O)O)c3cc(S(=O)(=O)O)cc(S(=O)(=O)O)c23)cc1NC(=O)c1cccc(NC(=O)Nc2cccc(C(=O)Nc3cc(C(=O)Nc4ccc(S(=O)(=O)O)c5cc(S(=O)(=O)O)cc(S(=O)(=O)O)c45)ccc3C)c2)c1 [suramin, reference compound]
IC50 [3]: 0.038 ± 0.003 µM
